Measured values published in ChEMBL document CHEMBL2375220, “Bispyrimidines as potent histamine H(4) receptor ligands: delineation of structure-activity relationships and detailed H(4) receptor binding mode” (J Med Chem, 2013).
Values after ≈ are worked out from the molar mass of the structure shown. One block for each compound: values may come before it.

Key:
Histamine H4 receptor [1] = target: T1, Histamine H4 receptor (Homo sapiens, UniProt Q9H3N8); experiment: Displacement of [3H]histamine displacement from human histamine H4 receptor expressed in […] cells after 60 mins; format: cell-based, SK-N-MC
Method in brief: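 Affinity at the human H4 receptor, from displacement of [3H]histamine binding. Reported as pKi, the mean ± SEM of at least three independent determinations.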

[2] = Aqueous solubility of the compound at pH 6.8 by automated polarized light microscopy analysis; format: physicochemical
Method in brief: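 Aqueous solubility at pH 6.8, measured by precipitation from DMSO solution and reported in μg/mL.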

[3] = Half life in mouse liver microsomes; format: ADME, Microsome
[4] = Half life in human liver microsomes; format: ADME, Microsome
Histamine H4 receptor [5] = target: T1, Histamine H4 receptor; experiment: Displacement of [3H]histamine displacement from human recombinant histamine H4 receptor expressed in […] cells after 45 mins; format: cell-based, SK-N-MC

SMILES: Nc1nccc(NCCNC(=O)c2cc3ccccc3[nH]2)n1
Ki (Histamine H4 receptor [1]): 1260 nM

SMILES: CC(C)CNc1cc(NCCNc2cc(-c3ccccc3)nc(N)n2)nc(N)n1
Ki (Histamine H4 receptor [1]): 3160 nM

SMILES: CC(C)CNc1nccc(NCCN(C)c2cc(-c3ccccc3)nc(N)n2)n1
Ki (Histamine H4 receptor [1]): 31.6 nM

SMILES: Nc1nccc(NCCNc2ccnc(N)n2)n1
Ki (Histamine H4 receptor [1]): 794 nM

SMILES: Nc1nccc(NCCNc2cc(-c3cccc(Cl)c3)nc(N)n2)n1
solubility [2]: > 76 µg/mL
Ki (Histamine H4 receptor [1]): 6.31 nM
half-life [3]: 9 min
half-life [4]: 51 min

SMILES: CC(C)CCc1cc(N2CCN(C)CC2)nc(N)n1
solubility [2]: > 62 µg/mL
Ki (Histamine H4 receptor [5]): 3.16 nM
half-life [3]: < 2 min
half-life [4]: 61 min

SMILES: CC(C)CCc1cc(N(C)CCNc2ccnc(N)n2)nc(N)n1
solubility [2]: > 83 µg/mL
Ki (Histamine H4 receptor [1]): 10 nM
half-life [3]: 8 min
half-life [4]: 82 min

SMILES: CC(C)CNc1nccc(NCCNc2cc(-c3cccc(Cl)c3)nc(N)n2)n1
Ki (Histamine H4 receptor [1]): 50.1 nM

SMILES: Nc1nc(Cl)cc(NCCNc2cc(-c3ccccc3)nc(N)n2)n1
Ki (Histamine H4 receptor [1]): 2510 nM

SMILES: CN(CCNc1ccnc(N)n1)C(=O)c1cc2cc(Cl)ccc2[nH]1
Ki (Histamine H4 receptor [1]): 3160 nM

SMILES: CC(C)CCc1cc(NCCNc2cc(Cl)nc(N)n2)nc(N)n1
Ki (Histamine H4 receptor [1]): 631 nM

SMILES: Nc1nc(NCCNc2cc(-c3ccccc3)nc(N)n2)cc(-c2ccccc2)n1
Ki (Histamine H4 receptor [1]): 1000 nM

SMILES: Cc1nccc(NCCNc2cc(-c3ccccc3)nc(N)n2)n1
Ki (Histamine H4 receptor [1]): 39.8 nM

SMILES: CC(C)CNc1cc(N2CCN(C)CC2)nc(N)n1
solubility [2]: > 64 µg/mL
Ki (Histamine H4 receptor [5]): 3.16 nM
half-life [3]: 4 min
half-life [4]: > 120 min

The remaining lines, values ahead:

Ki (Histamine H4 receptor [1]): 79.4 nM
SMILES: CC(C)CNc1nccc(NCCNc2cc(-c3ccccc3)nc(N)n2)n1

Ki (Histamine H4 receptor [1]): 79.4 nM
SMILES: CN(CCNc1cc(-c2ccccc2)nc(N)n1)c1ccnc(N)n1

Ki (Histamine H4 receptor [1]): 398 nM
SMILES: CC(C)CCc1cc(NCCNc2cc(-c3ccccc3)nc(N)n2)nc(N)n1

Ki (Histamine H4 receptor [1]): 1260 nM
SMILES: CC(C)CNc1nc(NCCNc2ccnc(N)n2)cc(-c2ccccc2)n1

Ki (Histamine H4 receptor [1]): 79.4 nM
SMILES: CC(C)CNc1nccc(NCCNc2ccnc(N)n2)n1

Ki (Histamine H4 receptor [1]): 79.4 nM
SMILES: CC(C)CNc1cc(NCCNc2ccnc(N)n2)nc(N)n1

Ki (Histamine H4 receptor [1]): 10000 nM
SMILES: CN(CCNc1ccnc(N)n1)C(=O)c1cc2ccccc2[nH]1

Ki (Histamine H4 receptor [1]): 501 nM
SMILES: CC(C)CNc1cc(NCCNc2cc(-c3ccccc3)nc(N)n2)ncn1

Ki (Histamine H4 receptor [1]): 316 nM
SMILES: Nc1nccc(NCCNC(=O)c2cc3cc(Cl)ccc3[nH]2)n1

Ki (Histamine H4 receptor [1]): 50.1 nM
SMILES: CC(C)CNc1nccc(NCCN(C)c2cc(-c3cccc(Cl)c3)nc(N)n2)n1

Ki (Histamine H4 receptor [1]): 10 nM
SMILES: CN(CCNc1ccnc(N)n1)c1cc(-c2ccccc2)nc(N)n1

Ki (Histamine H4 receptor [5]): 7.94 nM
SMILES: Nc1nccc(NCCNc2cc(-c3ccccc3)nc(N)n2)n1

solubility [2]: 58 µg/mL (≈ 209 µM)
half-life [3]: 2 min
half-life [4]: > 45 min
SMILES: CN1CCN(C(=O)c2cc3cc(Cl)ccc3[nH]2)CC1 [JNJ-7777120]

Ki (Histamine H4 receptor [1]): 1000 nM
SMILES: CC(C)CNc1cc(NCCNc2ccnc(N)n2)ncn1

Ki (Histamine H4 receptor [5]): 3.16 nM
SMILES: CN1CCN(c2cc(-c3ccc(Cl)cc3)nc(N)n2)CC1

solubility [2]: > 84 µg/mL
Ki (Histamine H4 receptor [1]): 39.8 nM
half-life [3]: 23 min
half-life [4]: 101 min
SMILES: CC(C)CNc1cc(N(C)CCNc2ccnc(N)n2)nc(N)n1

solubility [2]: 61 µg/mL (≈ 226 µM)
Ki (Histamine H4 receptor [5]): 7.94 nM
half-life [3]: 4 min
half-life [4]: 43 min
SMILES: CN1CCN(c2cc(-c3ccccc3)nc(N)n2)CC1

Ki (Histamine H4 receptor [1]): 2000 nM
SMILES: Nc1nc(NCCNc2ccncn2)cc(-c2ccccc2)n1

solubility [2]: > 79 µg/mL
Ki (Histamine H4 receptor [1]): 25.1 nM
half-life [3]: 18 min
half-life [4]: > 120 min
SMILES: CC(C)CCc1cc(NCCNc2ccnc(N)n2)nc(N)n1
